# E-sel inducer – E-selectin induction on HUVECs | P16581 | HUVEC E-selectin immunofluorescence imaging; normalized: neutral wells 0, TNF-alpha wells 100 | activation, % at 7.58 µM | 0.37% of 260,000 active;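 active = mean E-selectin-positive cell signal at least 10% of the positive control, reached in at least 60% of replicates, without over 20% cell loss; inconclusive = no rule given, readout overlaps actives, possibly toxicity-flagged; inactive = the rest, including those meeting only one limit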
#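 Material: HUVEC primary endothelial cells; Amount: 3,000 cells per well; Dosing: single concentration; Medium: EGM-2 growth medium on 0.1% gelatin-coated wells; Read-out basis: percent E-selectin-positive cells; Signal: immunofluorescence imaging; Control set: TNF-alpha, DMSO.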
# Statin myotox sup – suppression of simvastatin myotoxicity; rescue of ATP level, % at 7.49 µM; C2C12 myotubes + simvastatin, ATP luminescence, 48 h; scaled: DMSO 0, geranylgeraniol control 100; AID 602340; 0.78% of 330,000 active;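 active = mean ATP rescue above about 67%, or every replicate alone reaching that limit, limit read from the data, passing the limit was not always enough; inconclusive = no clear call, values can overlap the other calls; inactive = mean under the limit and some replicate under it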;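 also: myotubes were challenged with 10 µM simvastatin during compound exposure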
# rRNA inh HTS – selective bacterial rRNA inhibition in E. coli | E. coli WT GFP vs humanized-ribosome RFP mutants, fluorescence, 24 h; active compounds read low; DMSO median 0, no signal -100 | GFP signal change (wild-type ribosome), % (test concentration not listed) | 1.6% of 350,000 active;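 active = significant combined selectivity score with lowered wild-type GFP, culture density cut under 30%, mutant RFP and density less affected; inactive = any of these conditions unmet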
# SIRT5 inh – sirtuin-5 (human) deacylase inhibition; Purified SirT5, succinyl-peptide AMC, trypsin-coupled fluorescence; inhibition, % at 15 µM; 1.1% of 330,000 active; AID 652115; in the data active = inhibition above about 15%; inconclusive = no clear call, values can overlap the other calls
# Target sequence (Q9NXA8 whole entry, looked up): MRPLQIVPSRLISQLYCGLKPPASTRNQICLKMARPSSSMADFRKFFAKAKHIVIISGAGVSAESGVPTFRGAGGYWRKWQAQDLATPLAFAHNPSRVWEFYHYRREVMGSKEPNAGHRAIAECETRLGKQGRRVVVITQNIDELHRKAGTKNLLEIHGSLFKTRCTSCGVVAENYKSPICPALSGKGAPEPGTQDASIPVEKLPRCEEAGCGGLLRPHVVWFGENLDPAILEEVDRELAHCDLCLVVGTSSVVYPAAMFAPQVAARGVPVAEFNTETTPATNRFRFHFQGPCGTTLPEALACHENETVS
# FN deposit inh – fibronectin deposition inhibition. AH1F fibroblasts, Alexa488-fibronectin deposition fluorescence, overnight. inhibition, % at 12.6 µM. 0.086% of 350,000 active. AID 743247;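 active = mean inhibition across replicates of 30% or more, regardless of how many single replicates reach that level; inconclusive = mean under 30% yet at least half of replicates reach 30%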;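 also: positive control wells lacked labelled fibronectin entirely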
#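 Schedule: 1 h cell adhesion before compound, then overnight fibronectin incubation; test system: AH1F fibroblast monolayer depositing Alexa488-labelled fibronectin into matrix; quantity: 10000 AH1F cells per well; probe or stimulus: fluorescent fibronectin at 24 nM final; signal: fluorescence, ex 485 nm, em 525 nm; evaluation: percent inhibition as loss of matrix-bound fibronectin fluorescence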
# FGF22 binding – FGF22 (human) thermal shift binding; Q9HCT0; AID 651658; recombinant FGF22 thermal shift, SYPRO orange fluorescence; percent of sucrose octasulfate shift, DMSO zero; 1.5% of 340,000 active; activity (Tm shift, normalised), % at 9.99 µM;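 active = mean Tm shift, scaled 0 neutral to 100 positive control, at about 1.3% or above, every replicate too, limit read from the data; inconclusive = no clear call, values can overlap the other calls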
# Target sequence (Q9HCT0 whole entry, looked up): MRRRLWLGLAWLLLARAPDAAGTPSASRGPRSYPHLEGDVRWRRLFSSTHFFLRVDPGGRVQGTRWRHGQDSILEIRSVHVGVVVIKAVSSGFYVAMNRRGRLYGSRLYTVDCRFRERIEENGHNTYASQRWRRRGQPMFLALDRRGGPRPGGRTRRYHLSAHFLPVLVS
# * hit, by the source's call; i = inactive; u = inconclusive; x = not tested or not shown; ! = a repeat was not active. Compounds with a hit are over-represented: about 4% of the library has one in this group of screens.
SMILES,E-sel inducer,Statin myotox sup,rRNA inh HTS,SIRT5 inh,FN deposit inh,FGF22 binding
C[C@@H]1CN([C@H](C)CO)C(=O)c2cc(NC(=O)Cc3cn(C)c4ccccc34)ccc2O[C@@H]1CN(C)C(=O)Nc1ccc(F)cc1,-21,21,-3,3,-5,0
Cc1noc(C)c1COc1cccc(C(=O)Oc2ccc3c(c2)OCO3)c1,x,3,-35*,x,x,x
CCN1/C(=C/C=C/c2oc3ccc(-c4ccccc4)cc3[n+]2CC)Oc2ccc(-c3ccccc3)cc21,218*,-97,87,2,i,0
CC(C)C[C@@H]1COc2cccc(N3CCCC3)c2S(=O)(=O)N1,0,x,-28*,-3,-3,0
COc1ccc(NC(=O)N(C)C[C@H]2Oc3ccc(NS(=O)(=O)c4cn(C)cn4)cc3C(=O)N([C@@H](C)CO)C[C@H]2C)cc1,x,28,6,3,x,0
CC(NC(=O)COC(=O)/C=C/c1cccc(F)c1)c1ccccc1 (stereo not given),1,-5,0,0,0,0
CC(C)CC#Cc1ccc2c(c1)O[C@@H](CN(C)C(=O)CC1CC1)[C@@H](C)CN([C@H](C)CO)S2(=O)=O,1,13,-12,25*,-1,0
O=C(C[C@H]1CC[C@H]2[C@@H](COC[C@H](O)CN2Cc2cccc(C(F)(F)F)c2)O1)NCc1ccncc1,0,15,-1,17*,-2,0
CCC(=O)N1C[C@H](C)[C@H](OC)CN(C)C(=O)c2cc(NC(=O)NC(C)C)ccc2OC[C@@H]1C,0,0,2,-1,-3,0
COc1ccc(CCN=C(C)C2=C(O)C(c3ccccc3)OC2=O)cc1OC (stereo not given),x,x,-22,1,-7,43*
C[C@@H]1CN([C@@H](C)CO)C(=O)c2cccc(NC(=O)Nc3ccc4c(c3)OCO4)c2O[C@@H]1CN(C)C(=O)NC1CCCCC1,-11,37,-4,1,x,1
O=c1[nH][nH]c(-c2ccccc2)c1C=Nc1ccc(C(F)(F)F)cc1,x,6,-2,0,-12,44*
COC(=O)c1ccc(/C=C2\SC(=S)N(CCCC(=O)N3CCOCC3)C2=O)cc1,0,-4,6,-2,0,0
O=C(C1CCCC1)N1CC[C@@H]2[C@H](CO)Nc3ccc(C#Cc4ccc(F)cc4)cc3[C@@H]21,54*,x,-1,1,6,x
Cc1ccc(-n2c(=O)[nH]c3c(oc4ccccc43)c2=O)cc1,1,x,4,-3,31*,0
O=C(O)CC(C(=O)O)N1C(=O)/C(=C/C=C/c2ccco2)SC1=S (stereo not given),0,9,17,30*,7,0
CC(=O)N1c2ccc(S(=O)(=O)N(C)c3cc(C)ccc3C)cc2CC1C (stereo not given),0,-8,-29*,-2,1,0
Cc1ccc(S(=O)(=O)Nc2ccc3c(c2)C(=O)N([C@@H](C)CO)C[C@@H](C)[C@H](CN(C)C(=O)CCC(F)(F)F)OCCCC[C@H](C)O3)cc1,x,x,2,2,-3,x
CCOC(=O)C1=C(C)Nc2ncnn2C1c1ccccc1F (stereo not given),x,81*,x,x,x,x
COc1ccc2c3c(n(C)c2c1)[C@H](CO)N(C(=O)C1CCCCC1)CC31CCN(C)CC1,0,x,3,x,x,x
CO[C@H]1CN(C)C(=O)c2cc(NC(=O)Nc3ccc(Cl)c(Cl)c3)ccc2OC[C@@H](C)NC[C@@H]1C,0,-23,-4,3,32*!,x
C[C@@H]1CCCCO[C@H](CN(C)C(=O)Nc2ccc(C(F)(F)F)cc2)[C@@H](C)CN([C@H](C)CO)C(=O)c2cc(NC(=O)Nc3ccc(C(F)(F)F)cc3)ccc2O1,3,x,3,3,0,1.4*
O=C(CSc1nnc(-c2ccccc2)c(-c2ccccc2)n1)NCC1CCCO1 (stereo not given),0,2,-6,x,9,43*
CCOc1cc(C(=O)Nc2cccc(C(C)=O)c2)ccc1OCC(=O)N1CCCCC1,x,x,-21,-5,2,44*
